Reference: the EternaBench riboswitch data

System: MS2 coat protein
Assay: apparent Kd, MS2 coat protein; higher = weaker binding; RNA-MaP array; FMN 200 µM where present
Method in brief: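 Green signal from SNAP-549-labelled MS2 coat protein was normalised to red-channel RNA signal and to the median Fmax of control clusters. The protein was titrated from 0.7 or 1.5 nM, doubling to 3 µM, without and then with constant ligand, over designs transcribed by stalled E. coli RNA polymerase on Illumina sequencing-chip clusters, in 100 mM Tris-HCl pH 7.5, 80 mM KCl, 4 mM MgCl2, BSA, DTT, yeast tRNA and Tween-20. The apparent Kd is the median of filtered per-cluster binding-curve fits.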

[1] = designed as: ON switch for flavin mononucleotide, no ligand
[2] = ligand present: flavin mononucleotide, designed as: ON switch for flavin mononucleotide
[3] = designed as: OFF switch for flavin mononucleotide, no ligand
[4] = ligand present: flavin mononucleotide, designed as: OFF switch for flavin mononucleotide

| Sequence | apparent Kd [1] [nM] | apparent Kd [2] [nM] | apparent Kd [3] [nM] | apparent Kd [4] [nM] |
| --- | --- | --- | --- | --- |
| AACAAUCUAUCUGAGGAUAUCAUGUCAAAGACAUGAGGAUCACCCAUGUUGCAGGAAACUGCUCAUGAGAAGGCAGAUAGAUUGA | 614 | 43.7 | – | – |
| UGUCGGAGCAGAGGAUAUUACAUGAGGAUCACCCAUGUAUGAACCAAUAGCUGGAAACAGCAAUGUAAGAAGGCUGCUCCGACC | – | – | 12 | 153 |
| CGCUAUGAUGGGUUUAAUGGAGCAUAGGAUAUGCUUGUACAUGAGGAUCACCCAUGUUAUAUUUUGCAGAAGGGUGCAUUUGCG | 284 | 95.3 | – | – |
| CCGAAUAUGCAGGAUAUCUUAUCGGAAACGAUAAGAGAAGGGUAAACAUGAGGAUCACCCAUGUUCCUUAACGG | – | – | 20.3 | 21 |
| GAGCCCGUCGAGGAUAUACACCAUAUAUGGCUUGUAGAAGGUGACACAUGAGGAUCACCCAUGUUUGUGGUACA | – | – | 63.2 | 35 |
| GUGGCAUGAGGAUAUCGAGGUUAGUACAUGAGGAUCACCCAUGUUAUCCAGGUGUCGGUUCGAGAAGGCAUGGCAC | – | – | 326 | 302 |
| AGUUACAAACUCAACAUGAGGAUCACCCAUGUACUCUCUUGUAAGGAUAUACAUUCGUAUUGAAAGUAGAAGGUACUAAUUAUG | 69.4 | 69.8 | – | – |
| CUAGCUAUCGGAGGAUAUUCAUAGCCGAAAGGCACAUGAGGAUCACCCAUGUGCGGAAACGCUUGGGAGAAGGCCGAUAGCUAG | 25.7 | 15.2 | – | – |
| AAUAUGAGCUGGUAAAUAAAACCGACAUGAGGAUCACCCAUGUAGGAUAUCAGCACGAUAAGUGCUGAGAAGGACAUCCAGCUC | – | – | 14.4 | 16.7 |
| AUUAAGCAGCAGGAUAUAAUUAUCUGAAGGUGGUUAGAAGGGCUGACAUGAGGAUCACCCAUGUGCUCUUCGUG | – | – | 16.2 | 32.2 |
| CUCCGGCGUGUAGGAUAUGGAUCCGAUUAGGAUCCAGAAGGACAUGAGGAUCACCCAUGUACAUGUAAACAGUCAUCACCGGAC | – | – | 8.66 | 67.6 |
| ACAUGAGGAUCACCCAUGUAAAAUGAAGAAGGUAGAUACUUGAGGAUCACCCAUGUACAUGGGACUAAGGAUAUUCUAAUAAUU | 76.9 | 64.3 | – | – |
| AAACGUAGAGGAUAUACAUAAGUAUUACGAAAGUAAUACAAACAUGAGGAUCACCCAUGUAGAAGGCUACGAAA | – | – | 25.4 | 35.3 |
| CGCAAGUAUACAUGAGGAUCACCCAUGUCAAAUAUGGUAAUCAGAAGGUACAAUUCAAUAUAUAGUAAGGAUAUGAAUUUUGCG | 59 | 23.3 | – | – |
| ACAUGUCGUGAGAAGGACGGCGUGCAUAGCGCCGUAGGAUAUCAAGACAUGAGGAUCACCCAUGUACGCGUGUCCCGCCGUGCU | – | – | 38.7 | 303 |
| GAUAUGAUGUGAGGAUAUGCUGAGGAUACUUCAGCAGAAGGCACAUGAGGAUCACCCAUGUACACUUAUCAUAAAUACCAUAUC | – | – | 12.7 | 19 |
| GCAGGAAAACUUGGUACAUGAGGAUCACCCAUGUAAAGCGGCAGAAGGGCGAUGUUAUGUAUAACGCAGGAUAUGCAGCGGAAU | 46.4 | 18.1 | – | – |
| UCCCGGGUGCAGAAGGGAUAGGCCUAUUUUCGUGGUAUCCAAACCUAACAUGAGGAUCACCCAUGUCAGGAUAUGCCCACGGGA | – | – | 4.87 | 5.29 |
| AAAUGCCUGUCGAUGCUCGACAUGAGGAUCACCCAUGUAUAGCAGGAUAUGCAGAACUGACUCGUGCAGAAGGGCUAUACCUAA | – | – | 38.2 | 315 |
| AUAAAACAUGAGGAUCACCCAUGUCAACAAAGUCGAGGAUAUGGGCAAAUAAAAUAAGAACCAGAAGGCGAAUUAU | 210 | 38.6 | – | – |
| GGCCCGCGCGUGAGGAUAUGCUGAUUCUAGGAUUAGCAGAAGGCACAUGAGGAUCACCCAUGUCCAACUUGUCU | – | – | 28.6 | 36.1 |

| Sequence | apparent Kd [1] [nM] | apparent Kd [2] [nM] | apparent Kd [3] [nM] | apparent Kd [4] [nM] |
| --- | --- | --- | --- | --- |
| UGAAAUCAUGUAGGAUAUGCAUGGCGAAGCUACGCAGAAGGACAUGAGGAUCACCCAUGUUAAAGCUACCGGAUACGGUGGCAA | – | – | 192 | 156 |
| CGGUUGUCAGGAUAUACGAACAUGUCGCCAGAUGUCAUGGUACAUGAGGAUCACCCAUGUAGAAGGGAGGAGGU | – | – | 135 | 80 |
| UGGUACUAGGGAGGAUAUGGCAAGAUACAUGAGGAUCACCCAUGUUUAAGAAUGCCGAGAGGCAACUAGAAGGCCCUAGUACCU | 7.75 | 4.7 | – | – |
| UGAAAGUGAGGAUAUGGUGAGUAGUGCCUGAGCGCUGCUCACCAGAAGGCACAUGAGGAUCACCCAUGUAAAUG | – | – | 53.4 | 170 |
| AAUUUGUGAAAAUUACAUGAGGAUCACCCAUGUUAGGGAAUGCAGGAUAUGUGGAAUAUUAUUUAACAGAAGGGCAAUAAUUUU | 56.3 | 41.6 | – | – |
| AACUAACAUGAGGAUCACCCAUGUUGCAGCGGUUGAGGAUAUGUGGGUGAAAAUAGCAUGGCAGAAGGCGAGUGUA | 120 | 238 | – | – |
| ACAUUUAAUACAGGAUAUGUUAGUAUACAGUAGAUUGGUUAUUACACAACAACAGAAGGGUAGAACAUGAGGAUCACCCAUGUA | 85.1 | 55.3 | – | – |
| GGUCGUCACAUUAACAUGAGGAUCACCCAUGUCAAAAGACAUGAGGAUAUGCAUCCUAAUUGGAUGCAGAAGGCAUGGACGACC | 507 | 32.7 | – | – |
| AACAGCUCGUCAGGAUAUAUUAUCUUUUAAUGUAUUUAUGUACAUGAGGAUCACCCAUGUUGUUUGUAGAAGGGACGAGCUGAA | – | – | 11.1 | 13.1 |
| GUAGCAUACCGAGGAUAUUCAUAUAGGAAACAAACAUGAGGAUCACCCAUGUGGCGAAAGCCUUGGGAGAAGGCGGAAUGCUAC | 115 | 21.1 | – | – |
| AAAAAGUCAGGAUAUACAUGAGGAUCACCCAUGUAGCAUACGAAAAAGAGUGUGCAGUGUAGAAGGGACAAAAA | – | – | 27.1 | 25.7 |
| AGUGCGUAUGUGAGGAUAUGCUGGUCCUUGGAUCAGCAGAAGGCACAUGAGGAUCACCCAUGUGGUGUCGUACC | – | – | 209 | 36.4 |
| AGAAACUACGAGAAGGACAUAUGACUAAGACUAAACAUGAGGAUCACCCAUGUAGGAUAUCGUAGUUUCAGGAUCGUGAGAUCA | – | – | 5.75 | 7.87 |
| GAACGUGACAUGAGGAUCACCCAUGUUGCCUGAGCCAGGUCGUAGGAUAUCCUGUUGAUUAAUUUGGAGAAGGGCGACUGGGAG | 46.5 | 18.3 | – | – |
| CUCAUGUUAGGAUAUGCGCCCAGCCUAGUGGCCGGGCUCUAGCAGAAGGAACAUGAGGAUCACCCAUGUUUGCA | – | – | 62.5 | 18.6 |
| GUCAUACAUGAGGAUCACCCAUGUAAGGAUAUGCUAGCGGUCGGCUGACUGACUGCUAGCAGAAGGUACAUGAU | – | – | 64.1 | 90 |
| UUACAUACAAAGUUACAUGAGGAUCACCCAUGUUUAUUGGGAAGAAGGGUAACAGUAUUACAUAUAUAGGAUAUUUCACAAUUG | 333 | 181 | – | – |
| GGACUGGACUAGAAGGGUGAUGCGCUCGCAGACACAGGAUAUAGUCACAUGAGGAUCACCCAUGUCGGUCCAUGUAAAGAAACU | 20.2 | 14.8 | – | – |
| GAGCCCGAUGAGAAGGGUUACAUGAGGAUCACCCAUGUCGACCUUGGCGUAACAGGAUAUCAUCGAGCUCUGUGCGUUGACCCA | – | – | 25.5 | 132 |
| GACCGAUAGUCAGGAUAUGCAUGGUUAGUUGAUUACAUGAGGAUCACCCAUGUAGAAGGGACUUUGGCGAAAUCCGUGAUGCGU | – | – | 44.1 | 115 |
| AUACCACGAGGAUAUCGUCUAUAAUACAUGAGGAUCACCCAUGUUAUAUCUGUAAUGUUUCGAGAAGGCGUUUGUU | – | – | 24.3 | 17.1 |
